Source: ChEMBL document CHEMBL1629687, “Minigenome-based reporter system suitable for high-throughput screening of compounds able to inhibit Ebolavirus replication and/or transcription” (Antimicrob Agents Chemother, 2010)

Key:
Ebolavirus = experiment: Antiviral activity against Ebolavirus infected in african green monkey COS1 cells assessed as inhibition of viral replication after 32 hrs by luciferase reporter gene assay; assay type: functional, COS-1
Outline: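 Ebola minigenome assay, not live virus: COS-1 cells in suspension were batch-transfected with minireplicon and NP/VP35/L support plasmids, then plated in 96-well format. Compounds in DMSO were added at 10 μM final; DMSO-only wells served as controls. Luciferase was read after 32 h. Percent inhibition = 1 − (compound-well signal / mean DMSO-well signal) × 100.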

[1] = Cytotoxicity against african green monkey COS1 cells assessed as reduction in cell viability after 32 hrs by luminescent assay; assay type: cell-based, COS-1; conditions: chlorocebus aethiops, read-out: INH
Outline: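 Parallel plates of batch-transfected COS-1 cells received the same compounds in DMSO (10 μM final). Cell viability was measured with the CellTiter-Glo luminescent assay to flag cytotoxicity.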

SMILES | inhibition (INH) (Ebolavirus) [%] | cytotoxicity at 32 h [1] [%]
CC[C@H]1CN2CCc3cc(OC)c(OC)cc3[C@@H]2C[C@@H]1C[C@H]1NCCc2cc(O)c(OC)cc21.Cl.Cl [CEPHAELINE DIHYDROCHLORIDE] | 99 | 14
COc1cccc2c1C(=O)c1c(O)c3c(c(O)c1C2=O)C[C@@](O)(C(=O)CO)C[C@@H]3O[C@H]1C[C@H](N)[C@H](O)[C@H](C)O1.Cl [DOXORUBICIN HYDROCHLORIDE] | 97 | 25
Cc1c2ccncc2c(C)c2c1[nH]c1ccccc12 [ELLIPTECINE] | 99 | 8
CC[C@H]1CN2CCc3cc(OC)c(OC)cc3[C@@H]2C[C@@H]1C[C@H]1NCCc2cc(OC)c(OC)cc21.Cl.Cl [EMETINE HYDROCHLORIDE] | 99 | 3
O=C1C=C2C(=CCOC2O)O1 (configuration not stated) [PATULIN] | 89 | 20
CC[C@@H](C(=O)[C@@H](C)[C@@H](O)[C@H](C)[C@@H]1O[C@@H]([C@@H](CC)C(=O)O)CC[C@@H]1C)[C@H]1O[C@]2(C=C[C@@H](O)[C@]3(CC[C@@](C)([C@H]4CC[C@](O)(CC)[C@H](C)O4)O3)O2)[C@H](C)C[C@@H]1C [SALINOMYCIN] | 86 | 17
